Laboratory results as given in ChEMBL document CHEMBL1124700, “1,4-Dihydronaphthoquinones, hydroindoloquinones, benzofurans, and benzothiophenes as inhibitors of 5-lipoxygenase. Synthesis and structure-activity studies” (J Med Chem, 1990).
pIC50: −log10 of the molar value.

Legend:
Rattus norvegicus [1] = species on record: Rattus norvegicus; test: In vitro inhibition of LTC4/D4 (leukotriene) production in rat peritoneal mononuclear cells.; assay type: functional, cell-based; conditions: for pIC50: Rattus norvegicus, read-out: IC50
In short: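 Rat peritoneal mononuclear cells challenged with calcium ionophore A23187 in presence of cysteine. Initial screen at 10 μg/mL, duplicate determinations, expressed as percent of control. IC50 from follow-up testing, interpolated from log dose–response plot. LTC4/D4 measured by guinea pig ileum bioassay (atropinized, mepyramine-treated) or, later, LTC4-selective radioimmunoassay.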

[2] = molecular target: T1, Polyunsaturated fatty acid 5-lipoxygenase (Rattus norvegicus) (UniProt P12527); test: Ex vivo inhibition of LTB4 production in rat blood following 50 mg/kg p.o.; assay type: functional, organism-based; design: dose 50 mg/kg; conditions: at 50 mg/kg
T1 sequence (whole entry): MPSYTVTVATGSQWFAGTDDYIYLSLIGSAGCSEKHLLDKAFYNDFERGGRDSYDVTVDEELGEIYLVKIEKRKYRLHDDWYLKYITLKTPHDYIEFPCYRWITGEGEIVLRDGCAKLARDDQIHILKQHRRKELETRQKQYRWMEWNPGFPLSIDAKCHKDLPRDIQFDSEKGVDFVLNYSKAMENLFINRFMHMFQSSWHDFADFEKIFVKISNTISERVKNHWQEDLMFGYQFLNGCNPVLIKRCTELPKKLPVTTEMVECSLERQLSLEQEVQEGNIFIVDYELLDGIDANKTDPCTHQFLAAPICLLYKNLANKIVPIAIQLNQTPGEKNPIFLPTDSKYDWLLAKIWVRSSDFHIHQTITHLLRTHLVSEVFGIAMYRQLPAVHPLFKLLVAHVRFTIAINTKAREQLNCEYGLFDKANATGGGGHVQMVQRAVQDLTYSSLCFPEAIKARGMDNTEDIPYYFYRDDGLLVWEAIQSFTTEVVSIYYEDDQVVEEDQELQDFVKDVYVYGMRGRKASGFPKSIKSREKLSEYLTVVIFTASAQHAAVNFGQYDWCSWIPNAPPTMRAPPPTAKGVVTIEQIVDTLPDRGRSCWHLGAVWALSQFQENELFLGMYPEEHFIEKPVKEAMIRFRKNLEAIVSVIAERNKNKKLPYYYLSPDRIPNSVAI
In short: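 Male Sprague-Dawley rats (225–275 g), fasted 18 h, given test compound orally at 50 mg/kg; controls got vehicle; five rats per compound. At 2 h, anesthetized; heparinized blood from vena cava. Blood (1.0 mL) stimulated with A23187 (30 μM), 30 min, 37 °C; plasma LTB4 by radioimmunoassay. Percent inhibition from mean treated vs mean control; Wilcoxon rank sum.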

Rattus norvegicus [3] = species on record: Rattus norvegicus; test: Ex vivo inhibition of LTB4 production was determined; assay type: functional, organism-based
In short: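 Male Sprague-Dawley rats (225–275 g), fasted 18 h, given 50 mg/kg orally in 1.0 mL solution; controls received 1.0 mL vehicle; five rats per compound. Heparinized vena cava blood taken 2 h post-dose under anesthesia; 1.0 mL stimulated with A23187 (30 μM) 30 min at 37 °C. Plasma LTB4 by radioimmunoassay; percent inhibition from group mean vs control mean; Wilcoxon rank sum statistics.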

| Compound | pIC50 (Rattus norvegicus [1]) | also measured |
| --- | --- | --- |
| CCCCc1cc(OC)c2ccccc2c1OC(C)=O [BUNAPROLAST] | 6.36 | inhibition [2]: 61.1% |
| CCOc1c(C(C)O[Si](C)(C)C(C)(C)C)c(OC(C)=O)c2ccccc2c1OC (stereo unspecified) | 4.62 |  |
| CCCCc1cc(OC)c2c(C)c(C)c(C)c(C)c2c1OC(C)=O | 4.36 | inhibition [2]: 41.2% |
| CCCc1c(CCC)c(OC(C)=O)c2ccccc2c1OC | 5.84 |  |
| CCCCc1c(C)c(OC)c2c(ccn2C)c1OC(C)=O | 6.12 |  |
| CCCCC1=CC(=O)c2occc2C1=O | 5.69 |  |
| CCCCc1ccc2c(OC(C)=O)c(CC)c(CC)c(OC)c2c1 | 6.03 | inhibition [2]: 17% |
| CCOC(=O)c1c(-c2ccccc2)c(OC(C)=O)c2ccccc2c1OC | 5.24 |  |
| CCCCc1cc(OC)c2ccccc2c1OC | 4.39 |  |
| CCCCc1c(CCCC)c(OC)c2occc2c1O | 5.94 |  |
| O=C1C=CC(=O)c2ccccc21 |  | pIC50 (Rattus norvegicus [3]): > 4.70 |
| CCOC(=O)c1c(CC)c(OC(C)=O)c2ccccc2c1OC | 5.94 |  |
| CCCCc1cc(OC)c2ccc(OC)cc2c1OC(C)=O | 5.86 |  |
| CCCCC1=CC(=O)c2sccc2C1=O | 4.63 |  |
| CCCCc1cc(OC)c2sccc2c1O | 5.98 |  |
| CCc1c(CC)c(OC)c2c(OC)cccc2c1OC(C)=O | 6.05 |  |
| CCCCCc1c(C(=O)OCC)c(OC)c2ccccc2c1OC(C)=O | 6.03 |  |
| COc1c(C)c(-c2ccccc2)c(O)c2ccoc12 | 5.90 |  |
| CCCCc1c(C)c(OC)c2ccccc2c1OC(C)=O | 6.70 |  |
| CCc1c(CC)c(OC)c2c(C)cccc2c1OC(C)=O | 6.08 | inhibition [2]: 40.6% |
| CCCCc1cc(OC)c2c(C)cc(C)c(C)c2c1OC(C)=O | 4.93 | inhibition [2]: 35.4% |
| CCCCc1c(CC)c(OC)c2ccccc2c1OC(C)=O | 6.00 |  |
| C=Cc1c(OCC)c(OC)c2ccccc2c1OC |  | IC50 (Rattus norvegicus [1]): Not Active |
| CCCCc1c(C)c(OC(C)=O)c2ccn(C)c2c1OC | 6.12 |  |
| CCCCc1cc(OC)c2c(C)ccc(C)c2c1OC(C)=O | 5.13 | inhibition [2]: 19.1% |
| CCc1c(CC)c(OC(C)=O)c2cc(OC)ccc2c1OC | 6.16 |  |

| Compound | pIC50 (Rattus norvegicus [1]) | also measured |
| --- | --- | --- |
| CCCCCc1c(C(=O)OCC)c(OC(C)=O)c2ccccc2c1OC | 5.05 |  |
| CCCCc1cc(OC)c2c(ccn2C)c1OC(C)=O | 6.14 |  |
| CCCCc1cc(OC)c2c(C)cccc2c1OC(C)=O | 6.21 | inhibition [2]: 31.8% |
| CCc1c(CC)c(OC(C)=O)c2c(C)c(C)c(C)c(C)c2c1OC | 4.43 | inhibition [2]: -4.9% |
| CCCCc1cccc2c(OC)c(CC)c(CC)c(OC(C)=O)c12 | 4.85 | inhibition [2]: 30.5% |
| CCCCc1cc(OC)c2occc2c1OC(C)=O | 6.96 |  |
| CCCCC1=CC(=O)c2ccccc2C1=O | 5.65 |  |
| CCCCc1ccc2c(OC(C)=O)c(CCCC)cc(OC)c2c1 | 6.32 | inhibition [2]: 19.2% |
| CCOC(=O)c1c(CC)c(OC)c2ccccc2c1OC(C)=O | 5.42 |  |
| COc1c(-c2ccccc2)c(-c2ccccc2)c(OC(C)=O)c2ccccc12 | 4.96 |  |
| CCc1c(CC)c(OC)c2c(ccn2C)c1OC(C)=O | 5.69 |  |
| CCCCc1c(CC)c(OC(C)=O)c2ccccc2c1OC | 5.95 |  |
| CCCCc1cc(OC)c2c(OC)cccc2c1OC(C)=O | 6.59 | inhibition [2]: 17.5% |
| CCOc1c(C(C)O)c(OC)c2ccccc2c1OC (stereo unspecified) | 4.07 |  |
| CCCCc1cc(OC)c2sccc2c1OC(C)=O | 6.34 |  |
| COc1cc(-c2ccccc2)c(O)c2ccoc12 | 5.66 |  |
| CCc1c(CC)c(OC(C)=O)c2c(C)ccc(C)c2c1OC | 4.89 | inhibition [2]: 50.6% |
| CCCCc1c(CCCC)c(OC(C)=O)c2ccccc2c1OC | 5.22 | inhibition [2]: 29.2% |
| CCCCc1cc(OC)c2occc2c1O | 4.92 |  |
| CCCCc1cc(OC)c2ccccc2c1O | 5.83 |  |
| CCc1c(CC)c(OC(C)=O)c2ccccc2c1OC | 6.40 | inhibition [2]: 74.8% |
| COc1cc(-c2ccccc2)c(OC(C)=O)c2ccn(C)c12 | 5.41 |  |
| COc1c(-c2ccccc2)c(-c2ccccc2)c(OC(C)=O)c2ccn(C)c12 |  | IC50 (Rattus norvegicus [1]): Not Active |
| COc1c(-c2ccccc2)c(-c2ccccc2)c(O)c2ccoc12 | 5.36 |  |
| CCc1c(CC)c(OC(C)=O)c2c(C)c(C)cc(C)c2c1OC | 4.80 | inhibition [2]: 14.7% |
